Reference: ChEMBL document CHEMBL1124475, “The thieno[3,2-c]pyridine and furo[3,2-c]pyridine rings: new pharmacophores with potential antipsychotic activity” (J Med Chem, 1989)
The source made the active and inactive calls. The calls are words filed in the database; no cut-off is given here.

Columns and labels:
Rattus norvegicus [1] = experiment: Induction of catalepsy in rats when administered perorally and maximum dose examined was 4 times the ED50 value established in CAR; Inactive; type: functional, organism-based
Mus musculus [2] = experiment: Blockade of apomorphine-induced climbing in mice when administered perorally; type: functional
Method in brief: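 Male mice habituated 30 min in individual cages, then dosed orally (distilled H2O or 0.5% Methocel suspension, 10 mL/kg) or vehicle. Apomorphine 1.5 mg/kg sc given 30 min later. Climbing scored at 10, 20, 30 min post-apomorphine. At least five animals per dose, maximum 100 mg/kg.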

[3] = target: Serotonin 1 (5-HT1) receptor (Rattus norvegicus, UniProt P28564+P30940+P19327+P28565); experiment: Ability to bind at 5-hydroxytryptamine 1 receptor of rat hippocampus by displacing [3H]5-HT; type: tissue-based
Method in brief: (§1)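 Rat receptor radioligand displacement, five test-ligand concentrations used to calculate IC50, each assay in duplicate. Some compounds determined four times (in duplicate), with mean IC50 reported.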

Rattus norvegicus [4] = experiment: spontaneous discharge activity of individual noradrenergic neurons in the locus coeruleus (LC) when administered intravenously in anesthetized male Sprague-Dawley rats; (excitatory); type: functional; conditions: iv
[5] = target: T1, Adrenergic receptor alpha-1 (Rattus norvegicus, UniProt P15823+P23944+P43140); experiment: Ability to bind at alpha-1 adrenergic receptor by displacing [3H]WB-4101; type: protein assay; method in brief: as §1
T1 sequence (P15823 whole entry): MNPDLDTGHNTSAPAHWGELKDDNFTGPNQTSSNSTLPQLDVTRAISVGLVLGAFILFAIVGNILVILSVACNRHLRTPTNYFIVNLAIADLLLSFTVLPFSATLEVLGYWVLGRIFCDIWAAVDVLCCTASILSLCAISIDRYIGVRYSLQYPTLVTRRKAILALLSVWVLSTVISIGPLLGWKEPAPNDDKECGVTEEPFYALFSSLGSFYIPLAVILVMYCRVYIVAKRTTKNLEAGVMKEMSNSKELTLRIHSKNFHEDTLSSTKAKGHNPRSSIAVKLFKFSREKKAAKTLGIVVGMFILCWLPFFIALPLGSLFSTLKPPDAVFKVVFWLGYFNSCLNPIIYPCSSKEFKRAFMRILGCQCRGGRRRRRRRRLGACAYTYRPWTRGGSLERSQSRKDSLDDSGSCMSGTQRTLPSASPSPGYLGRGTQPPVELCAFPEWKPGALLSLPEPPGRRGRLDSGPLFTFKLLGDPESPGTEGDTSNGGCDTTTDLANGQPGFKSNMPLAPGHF
T1 sequence (P23944 whole entry): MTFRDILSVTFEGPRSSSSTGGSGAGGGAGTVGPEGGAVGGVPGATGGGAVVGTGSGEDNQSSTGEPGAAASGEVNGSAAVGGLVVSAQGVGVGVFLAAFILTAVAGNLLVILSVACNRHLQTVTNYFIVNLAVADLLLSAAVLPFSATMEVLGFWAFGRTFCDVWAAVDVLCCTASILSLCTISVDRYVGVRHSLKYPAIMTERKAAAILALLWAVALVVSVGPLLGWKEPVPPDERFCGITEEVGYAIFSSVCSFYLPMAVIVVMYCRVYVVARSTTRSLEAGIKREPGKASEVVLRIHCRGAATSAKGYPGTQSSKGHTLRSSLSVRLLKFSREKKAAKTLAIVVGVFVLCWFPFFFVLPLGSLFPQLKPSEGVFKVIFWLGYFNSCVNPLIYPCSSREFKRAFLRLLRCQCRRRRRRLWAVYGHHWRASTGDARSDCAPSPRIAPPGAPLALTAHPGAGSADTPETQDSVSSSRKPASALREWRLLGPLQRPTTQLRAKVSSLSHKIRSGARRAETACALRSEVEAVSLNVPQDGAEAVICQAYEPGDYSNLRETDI
T1 sequence (P43140 whole entry): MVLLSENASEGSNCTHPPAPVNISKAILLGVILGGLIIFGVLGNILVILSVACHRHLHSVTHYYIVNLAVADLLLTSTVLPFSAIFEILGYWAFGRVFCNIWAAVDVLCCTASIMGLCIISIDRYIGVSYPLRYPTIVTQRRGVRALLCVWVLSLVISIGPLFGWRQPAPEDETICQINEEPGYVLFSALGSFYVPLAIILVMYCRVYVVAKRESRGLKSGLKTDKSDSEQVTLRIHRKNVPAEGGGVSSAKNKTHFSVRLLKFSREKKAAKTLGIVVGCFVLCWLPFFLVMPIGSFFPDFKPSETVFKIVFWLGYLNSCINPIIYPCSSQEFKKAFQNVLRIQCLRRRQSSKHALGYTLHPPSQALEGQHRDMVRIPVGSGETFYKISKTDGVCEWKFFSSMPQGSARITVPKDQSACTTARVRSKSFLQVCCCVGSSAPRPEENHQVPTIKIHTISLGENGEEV

Rattus norvegicus [6] = experiment: Spontaneous discharge activity of individual serotonergic neurons in the dorsal raphe (DR) nucleus when administered intravenously in anesthetized male Sprague-Dawley rats; (inhibitory); type: functional; conditions: iv
Rattus norvegicus [7] = experiment: Spontaneous discharge activity of individual dopaminergic neurons in the ventral tegmentum neurons (A10 DA cells) when administered intravenously at a dose of 0.1-6.3 mg/kg in anesthetized male Sprague-Dawley rats; (excitatory); type: functional; conditions: A10DA, iv
D(2) dopamine receptor [8] = target: T2, D(2) dopamine receptor (Rattus norvegicus, UniProt P61169); experiment: Ability to bind at Dopamine receptor D2 of rat corpus striatum by displacing [3H]spiperone; method in brief: as §1
T2 sequence (P61169 whole entry): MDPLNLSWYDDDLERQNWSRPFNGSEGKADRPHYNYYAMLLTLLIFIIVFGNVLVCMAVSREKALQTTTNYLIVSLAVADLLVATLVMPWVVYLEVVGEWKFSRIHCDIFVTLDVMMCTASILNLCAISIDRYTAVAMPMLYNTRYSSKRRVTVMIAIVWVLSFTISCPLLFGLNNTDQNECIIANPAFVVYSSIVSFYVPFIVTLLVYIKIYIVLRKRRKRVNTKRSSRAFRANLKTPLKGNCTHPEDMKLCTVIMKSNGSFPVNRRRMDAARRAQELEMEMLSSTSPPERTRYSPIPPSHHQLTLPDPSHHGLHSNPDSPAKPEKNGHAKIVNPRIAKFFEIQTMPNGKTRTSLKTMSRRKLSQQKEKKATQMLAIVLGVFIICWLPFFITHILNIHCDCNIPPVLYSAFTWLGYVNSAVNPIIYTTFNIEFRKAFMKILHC

Rattus norvegicus [9] = experiment: Conditioned avoidance response (CAR) when administered perorally; type: functional; conditions: po
Rattus norvegicus [10] = experiment: Spontaneous discharge activity of individual dopaminergic neurons in the substantia nigra (A9 DA cells) when administered intravenously at a dose of 0.1-6.3 mg/kg in anesthetized male Sprague-Dawley rats; (excitatory); type: functional; conditions: A9DA, iv
[11] = target: T3, Serotonin 2 (5-HT2) receptor (Rattus norvegicus, UniProt P30994+P08909+P14842); experiment: Ability to bind at serotonin 5-hydroxytryptamine 2 receptors of rat cortex by displacing [3H]spiperone
Rattus norvegicus [12] = experiment: Blockade of Sidman-avoidance activity in rats when administered perorally; type: functional
Method in brief: (§2)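 Rats trained in once-daily Sidman sessions until stable; non-learners after 3 days replaced. Twelve rats dosed 30 min before session. Each rat compared with mean of its previous three drug-free days by paired t test. Testing continued to minimally effective dose; maximum usually 100 mg/kg. MED is mean over 12 animals.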

Rattus norvegicus [13] = experiment: Blockade of apomorphine-induced stereotypy in rats when administered perorally; type: functional; conditions: po
[14] = target: T3, Serotonin 2 (5-HT2) receptor; experiment: Ability to bind at 5-hydroxytryptamine 2 receptor of rat cortex by displacing [3H]spiperone
[15] = target: T1, Adrenergic receptor alpha-1; experiment: Ability to bind at Alpha-1 adrenergic receptor by displacing [3H]WB-4101; type: protein assay
Rattus norvegicus [16] = experiment: Reversal of trifluoperazine-induced catalepsy in rats when administered perorally; Inactive; type: functional, organism-based
Rattus norvegicus [17] = experiment: Blockade of Sidman-avoidance activity in rats when administered perorally; Inactive; type: functional, organism-based; method in brief: as §2
D(2) dopamine receptor [18] = target: T2, D(2) dopamine receptor; experiment: Ability to bind at dopamine receptor D2 of rat corpus striatum by displacing [3H]spiperone
Rattus norvegicus [19] = experiment: Reversal of trifluoperazine-induced catalepsy in rats when administered perorally; Inactive, maximum dose examined was 20 mg/Kg; type: functional, organism-based
Rattus norvegicus [20] = experiment: Induction of catalepsy in rats when administered perorally; type: functional; conditions: po
Mus musculus [21] = experiment: Blockade of apomorphine-induced climbing in mice when administered perorally
[22] = target: T4, Adrenergic receptor alpha-2 (Rattus norvegicus, UniProt P22086+P19328+P22909); experiment: Ability to bind at alpha-2 adrenergic receptor by displacing [3H]clonidine; type: protein assay
T4 sequence (P22086 whole entry): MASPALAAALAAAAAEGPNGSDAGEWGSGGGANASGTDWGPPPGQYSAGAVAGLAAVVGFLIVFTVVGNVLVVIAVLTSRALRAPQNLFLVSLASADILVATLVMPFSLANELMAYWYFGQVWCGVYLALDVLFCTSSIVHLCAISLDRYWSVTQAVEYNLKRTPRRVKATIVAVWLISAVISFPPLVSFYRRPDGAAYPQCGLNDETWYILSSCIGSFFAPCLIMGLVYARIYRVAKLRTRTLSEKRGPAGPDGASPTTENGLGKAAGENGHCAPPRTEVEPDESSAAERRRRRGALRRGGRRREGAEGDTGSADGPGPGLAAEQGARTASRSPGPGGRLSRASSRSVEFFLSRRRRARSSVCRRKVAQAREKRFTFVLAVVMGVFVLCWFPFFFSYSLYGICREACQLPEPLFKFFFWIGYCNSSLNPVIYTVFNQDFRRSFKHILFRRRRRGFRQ
T4 sequence (P19328 whole entry): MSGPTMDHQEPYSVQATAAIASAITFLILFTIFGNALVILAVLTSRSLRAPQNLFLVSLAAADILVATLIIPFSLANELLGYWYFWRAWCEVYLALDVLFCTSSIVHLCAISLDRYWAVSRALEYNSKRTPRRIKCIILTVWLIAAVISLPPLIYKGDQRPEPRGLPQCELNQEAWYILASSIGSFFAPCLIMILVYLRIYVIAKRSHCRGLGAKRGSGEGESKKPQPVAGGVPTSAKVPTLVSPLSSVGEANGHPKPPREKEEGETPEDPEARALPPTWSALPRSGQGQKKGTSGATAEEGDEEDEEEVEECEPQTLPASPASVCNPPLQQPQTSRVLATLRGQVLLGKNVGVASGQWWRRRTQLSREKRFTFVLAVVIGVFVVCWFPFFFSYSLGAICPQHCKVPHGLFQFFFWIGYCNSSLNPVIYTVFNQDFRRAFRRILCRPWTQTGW
T4 sequence (P22909 whole entry): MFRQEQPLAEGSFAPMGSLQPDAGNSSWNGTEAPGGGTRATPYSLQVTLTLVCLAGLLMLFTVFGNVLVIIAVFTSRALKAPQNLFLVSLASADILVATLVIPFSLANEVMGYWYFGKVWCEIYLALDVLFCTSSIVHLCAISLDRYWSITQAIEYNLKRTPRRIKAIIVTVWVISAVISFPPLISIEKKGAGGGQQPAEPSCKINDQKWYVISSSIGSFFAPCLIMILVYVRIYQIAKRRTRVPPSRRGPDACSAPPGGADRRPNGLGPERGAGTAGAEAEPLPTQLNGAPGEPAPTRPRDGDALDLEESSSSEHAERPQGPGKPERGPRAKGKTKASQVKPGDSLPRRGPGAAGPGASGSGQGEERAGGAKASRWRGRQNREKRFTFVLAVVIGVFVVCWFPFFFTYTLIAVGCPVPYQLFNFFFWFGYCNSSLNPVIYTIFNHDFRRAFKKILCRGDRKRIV

Rattus norvegicus [23] = experiment: Approximate effective dose (AED) in inhibition of spontaneous motor activity when administered perorally; type: functional
Method in brief: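 Three groups of five animals, each group at a different dose. Mean log activity count per group compared with vehicle controls, and the difference plotted against log dose. AED taken at the dose giving a 0.3 log-unit (about 2-fold) difference from control.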

| SMILES | IC50 [3] [µM] | IC50 [5] [µM] | IC50 (D(2) dopamine receptor [8]) [µM] | ED50 (Rattus norvegicus [9]) [mg/kg] | IC50 [11] [µM] | MED50 (Rattus norvegicus [12]) [mg/kg] | ED50 (Rattus norvegicus [13]) [mg/kg] | further results |
| --- | --- | --- | --- | --- | --- | --- | --- | --- |
| CC1(C)CC(=O)N(CCCCN2CCN(c3nccc4sccc34)CC2)C(=O)C1.Cl | 0.0057 | 0.0188 | 0.115 | 6 | 0.003 | 50 | 39.7 | ED50 (Rattus norvegicus [1]): inactive; MED50 (Mus musculus [2]): 10 mg/kg; ED25 (Rattus norvegicus [4]): 0.06 mg/kg; ED50 (Rattus norvegicus [6]): 0.042 mg/kg; ED25 (Rattus norvegicus [7]): 0.05 mg/kg; ED25 (Rattus norvegicus [10]): 0.086 mg/kg |
| Cl.O=C1SC2(CCCC2)C(=O)N1CCCCN1CCN(c2nccc3ccsc23)CC1 | 0.0037 |  |  | 43.1 |  |  | 46.7 | IC50 [14]: 0.0202 µM; IC50 [15]: 0.0368 µM; ED50 (Rattus norvegicus [16]): inactive; MED50 (Rattus norvegicus [17]): inactive; IC50 (D(2) dopamine receptor [18]): 0.418 µM |
| CN1CCN(C2=Nc3cc(Cl)ccc3Nc3ccccc32)CC1 [CLOZAPINE] |  |  |  |  |  | 50 |  | ED50 (Rattus norvegicus [19]): inactive; ED50 (Rattus norvegicus [20]): > 200 mg/kg; MED50 (Mus musculus [21]): 10 mg/kg |
| Cl.c1cc2sccc2c(N2CCNCC2)n1 | 0.0713 | 0.139 | > 1 | 28.6 | 0.141 |  |  | IC50 [22]: 0.113 µM; AED (Rattus norvegicus [23]): 20.9 mg/kg |
